Test results published in ChEMBL document CHEMBL1128453, “Peptidyl alpha-ketoheterocyclic inhibitors of human neutrophil elastase. 3. In vitro and in vivo potency of a series of peptidyl alpha-ketobenzoxazoles” (J Med Chem, 1995).

What was measured:
[1] = Percent reduction in leukocytes following elastase challenge/treatment.; type: functional; set-up: concentration or dose not given beside the values
How it was run: (§1)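 Male Syrian hamsters (90–110 g), anaesthetised with brevital sodium (30 mg/kg ip), received intratracheal HNE (400 μg in 0.01 M PBS). Test agent was given intratracheally, either admixed with the enzyme or predosed (shortest interval 6 h). Dose interval is the longest with significant lesion inhibition. At 24 h, wet lung weight/body weight and lavage red/white cells (Coulter) were measured. Results are % reduction scaled between the HNE and saline controls (p = 0.05).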

[2] = target: T1, Neutrophil elastase (Homo sapiens) (UniProt P08246); conditions: Lung
T1 sequence (whole entry): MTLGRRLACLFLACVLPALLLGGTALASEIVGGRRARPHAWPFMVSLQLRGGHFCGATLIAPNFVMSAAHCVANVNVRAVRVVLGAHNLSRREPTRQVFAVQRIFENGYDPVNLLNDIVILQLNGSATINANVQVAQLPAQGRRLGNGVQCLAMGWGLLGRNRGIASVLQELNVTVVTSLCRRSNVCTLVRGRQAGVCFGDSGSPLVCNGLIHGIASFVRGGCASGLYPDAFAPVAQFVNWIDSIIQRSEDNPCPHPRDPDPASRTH

[3] = Percentage reduction in erythrocytes following elastase challenge/treatment.; type: functional; set-up: concentration or dose not given beside the values; how it was run: as §1
Neutrophil elastase = target: T2, Neutrophil elastase (Homo sapiens, UniProt P08246); assay: Inhibition of human neutrophil elastase-catalyzed hydrolysis of the synthetic substrate MeO-Suc-Ala-Ala-Pro-Val-pNa
T2 sequence (P08246 whole entry): T1 sequence (whole entry)

Cricetinae gen. sp. [4] = assay: Dose interval reported as the longest interval at which significant inhibition of HNE induced uM Dose of HNE used was 400 ug/hamster; type: functional; how it was run: as §1
[5] = Evaluated for the percent reduction relative to HNE and saline controls of red blood cells; type: functional; how it was run: as §1
Cricetinae gen. sp. [6] = assay: Compound is evaluated for wet lung weight (LW) relative to body weight (Bw).Value is statistically significant relative to control (p = 0.05).; type: functional; how it was run: as §1
[7] = Evaluated for the percent reduction relative to HNE and saline controls of white blood cells; type: functional; how it was run: as §1
[8] = Evaluated for the percent reduction relative to HNE and saline controls of red blood cells. An asterisk (*) indicates (p = 0.05).; type: functional; how it was run: as §1

Lw/Bw [2] | Ki (Neutrophil elastase) [nM] | SMILES | Reduction [1] [%] | Reduction [3] [%] | other results
48 | 0.06 | COC(=O)c1ccc2oc(C(=O)[C@@H](NC(=O)[C@@H]3CCCN3C(=O)[C@@H](NC(=O)c3ccc(NC(=O)NS(=O)(=O)c4ccc(Cl)cc4)cc3)C(C)C)C(C)C)nc2c1 | -31 | 13 | 
 | 1 | CC(C)[C@H](NC(=O)[C@@H]1CCCN1C(=O)[C@@H](NC(=O)OCc1ccccc1)C(C)C)C(=O)c1nc2cc(C(=O)ON)ccc2o1 |  |  | 
 |  | CC(C)[C@H](NC(=O)[C@@H]1CCCN1C(=O)[C@@H](NC(=O)c1ccc(C(=O)NS(=O)(=O)c2ccc(Cl)cc2)cc1)C(C)C)C(=O)c1nc2ccccc2o1 | 84 | 80 | Dose interval (Cricetinae gen. sp. [4]): 6 h
 | 1.9 | COc1ccc2oc(C(=O)[C@@H](NC(=O)[C@@H]3CCCN3C(=O)[C@@H](NC(=O)OCc3ccccc3)C(C)C)C(C)C)nc2c1 |  |  | 
15 |  | COC(=O)c1ccc2oc(C(=O)[C@@H](NC(=O)[C@@H]3CCCN3C(=O)[C@@H](NC(=O)c3ccc(S(N)(=O)=O)cc3)C(C)C)C(C)C)nc2c1 | 30 | -32 | 
 | 2.4 | CC(C)[C@H](NC(=O)[C@@H]1CCCN1C(=O)[C@@H](NC(=O)OCc1ccccc1)C(C)C)C(=O)c1nc2cc(CO)ccc2o1 |  |  | 
 | 0.43 | CC(C)[C@H](NC(=O)[C@@H]1CCCN1C(=O)[C@@H](NC(=O)OCc1ccccc1)C(C)C)C(=O)c1nc2cc(CO[Si](C)(C)C(C)(C)C)ccc2o1 |  |  | 
 |  | COC(=O)c1ccc2nc(C(=O)[C@@H](NC(=O)[C@@H]3CCCN3C(=O)[C@@H](NC(=O)c3ccc(C(=O)NS(=O)(=O)c4ccc(Cl)cc4)cc3)C(C)C)C(C)C)oc2c1 | 72 | 76 | 
48 | 0.66 | COc1ccc2oc(C(=O)[C@@H](NC(=O)[C@@H]3CCCN3C(=O)[C@@H](NC(=O)c3ccc(C(=O)NS(=O)(=O)c4ccc(Cl)cc4)cc3)C(C)C)C(C)C)nc2c1 | 24 | 21 | 
 | 1.1 | COC(=O)Cc1ccc2oc(C(=O)[C@@H](NC(=O)[C@@H]3CCCN3C(=O)[C@@H](NC(=O)OCc3ccccc3)C(C)C)C(C)C)nc2c1 |  |  | 
30 | 0.66 | CC(C)[C@H](NC(=O)[C@@H]1CCCN1C(=O)[C@@H](NC(=O)c1ccc(C(=O)NS(=O)(=O)c2ccc(Cl)cc2)cc1)C(C)C)C(=O)c1nc2cc(CO)ccc2o1 | 39 | 46 | 
71 | 0.3 | COC(=O)c1ccc2oc(C(=O)[C@@H](NC(=O)[C@@H]3CCCN3C(=O)[C@@H](NC(=O)c3ccc(NS(=O)(=O)C(F)(F)F)cc3)C(C)C)C(C)C)nc2c1 | 77 | 82 | 
29 | 0.5 | CC(C)[C@H](NC(=O)[C@@H]1CCCN1C(=O)[C@@H](NC(=O)c1ccc(C(=O)NS(=O)(=O)c2ccccc2)cc1)C(C)C)C(=O)c1nc2ccccc2o1 | 64 | 58 | Dose interval (Cricetinae gen. sp. [4]): 6 h
 |  | COC(=O)c1ccc(C(=O)N[C@H](C(=O)N2CCC[C@H]2C(=O)N[C@H](C(=O)c2nc3ccccc3o2)C(C)C)C(C)C)cc1 | -5 |  | Reduction [5]: 17%
 | 1.8 | CC(C)[C@H](NC(=O)[C@@H]1CCCN1C(=O)[C@@H](NC(=O)OCc1ccccc1)C(C)C)C(=O)c1nc2cc(C#N)ccc2o1 |  |  | 
 | 4.2 | CC(C)[C@H](NC(=O)[C@@H]1CCCN1C(=O)[C@@H](NC(=O)OCc1ccccc1)C(C)C)C(=O)c1nc2cc(C(=O)O)ccc2o1 |  |  | 
63 | 0.6 | CC(C)[C@H](NC(=O)[C@@H]1CCCN1C(=O)[C@@H](NC(=O)c1ccc(NC(=O)NS(=O)(=O)c2ccccc2)cc1)C(C)C)C(=O)c1nc2ccccc2o1 | 31 | 62 | 
 |  | CC(C)[C@H](NC(=O)[C@@H]1CCCN1C(=O)[C@@H](NC(=O)c1ccc(C(=O)OC(C)(C)C)cc1)C(C)C)C(=O)c1nc2ccccc2o1 |  |  | Lw/Bw (Cricetinae gen. sp. [6]): 41; Reduction [5]: 29%; Reduction [7]: -14%
 | 4.4 | CC(C)[C@H](NC(=O)[C@@H]1CCCN1C(=O)[C@@H](NC(=O)OCc1ccccc1)C(C)C)C(=O)c1nc2cc(CC(=O)O)ccc2o1 |  |  | 
38 |  | CC(C)[C@H](NC(=O)[C@@H]1CCCN1C(=O)[C@@H](NC(=O)c1ccc(C(=O)NS(=O)(=O)c2ccc(Cl)cc2)cc1)C(C)C)C(=O)c1nc2cc(O)ccc2o1 | 40 | 57 | 
67 | 0.1 | COC(=O)c1ccc2oc(C(=O)[C@@H](NC(=O)[C@@H]3CCCN3C(=O)[C@@H](NC(=O)c3ccc(C(=O)NS(=O)(=O)c4ccc(Cl)cc4)cc3)C(C)C)C(C)C)nc2c1 | -32 | 71 | 
87 | 4.6 | CC(C)[C@H](NC(=O)[C@@H]1CCCN1C(=O)[C@@H](NC(=O)c1ccc(C(=O)NS(C)(=O)=O)cc1)C(C)C)C(=O)c1nc2ccccc2o1 | 78 | 84 | 
 | 1.1 | CC(C)[C@H](NC(=O)[C@@H]1CCCN1C(=O)[C@@H](NC(=O)OCc1ccccc1)C(C)C)C(=O)c1nc2cc(Cl)ccc2o1 |  |  | 
 |  | CC(C)[C@H](NC(=O)[C@@H]1CCCN1C(=O)[C@@H](NC(=O)c1ccc(NC(=O)NS(=O)(=O)c2ccc(Cl)cc2)cc1)C(C)C)C(=O)c1nc2ccccc2o1 | 82 | 68 | Dose interval (Cricetinae gen. sp. [4]): 6 h
 |  | CC(C)[C@H](NC(=O)[C@@H]1CCCN1C(=O)[C@@H](NC(=O)c1ccc(C(=O)O)cc1)C(C)C)C(=O)c1nc2ccccc2o1 | -1 |  | Reduction [8]: 49%
 |  | CC(C)[C@H](NC(=O)[C@@H]1CCCN1C(=O)[C@@H](NC(=O)c1ccc(S(N)(=O)=O)cc1)C(C)C)C(=O)c1nc2ccccc2o1 | -42 | -44 | 
 | 0.37 | COC(=O)c1ccc2oc(C(=O)[C@@H](NC(=O)[C@@H]3CCCN3C(=O)[C@@H](NC(=O)OCc3ccccc3)C(C)C)C(C)C)nc2c1 |  |  | 
 | 0.55 | COC(=O)c1ccc2nc(C(=O)[C@@H](NC(=O)[C@@H]3CCCN3C(=O)[C@@H](NC(=O)OCc3ccccc3)C(C)C)C(C)C)oc2c1 |  |  | 
68 | 1.5 | CC(C)[C@H](NC(=O)[C@@H]1CCCN1C(=O)[C@@H](NC(=O)c1ccc(C(=O)NS(=O)(=O)C(C)C)cc1)C(C)C)C(=O)c1nc2ccccc2o1 | 70 | 60 | 
63 | 0.65 | CC(C)[C@H](NC(=O)[C@@H]1CCCN1C(=O)[C@@H](NC(=O)c1ccc(C(=O)NS(=O)(=O)c2ccc(Cl)cc2)cc1)C(C)C)C(=O)c1nc2cc(C(=O)O)ccc2o1 | 66 | 94 | 
